# Reference: ChEMBL document CHEMBL1142431, “Benzodioxoles: novel cannabinoid-1 receptor inverse agonists for the treatment of obesity” (J Med Chem, 2008)
# Activity calls are given as the source filed them. The rule behind the calls is not given here.
# Experiments:
# [1] = Selectivity for human CB1 receptor over neuronal N receptor
# [2] = species on record: Homo sapiens; assay: Selectivity for human CB1 receptor over human NET
# [3] = species on record: Homo sapiens; assay: Selectivity for human CB1 receptor over human LTD4 receptor
# [4] = species on record: Homo sapiens; assay: Selectivity for human CB1 receptor over human dopamine D2S receptor
# [5] = Partition coefficient, log D at pH 6.5; assay type: physicochemical; details: octanol/water
# [6] = Selectivity for human CB1 receptor over TRH receptor
# [7] = molecular target: T1, Cannabinoid receptor 1 (Homo sapiens, UniProt P21554); assay: Activity at human CB1R expressed in HEK293 cells assessed as intracellular cAMP level; assay type: functional, cell-based
# T1 sequence (P21554 whole entry): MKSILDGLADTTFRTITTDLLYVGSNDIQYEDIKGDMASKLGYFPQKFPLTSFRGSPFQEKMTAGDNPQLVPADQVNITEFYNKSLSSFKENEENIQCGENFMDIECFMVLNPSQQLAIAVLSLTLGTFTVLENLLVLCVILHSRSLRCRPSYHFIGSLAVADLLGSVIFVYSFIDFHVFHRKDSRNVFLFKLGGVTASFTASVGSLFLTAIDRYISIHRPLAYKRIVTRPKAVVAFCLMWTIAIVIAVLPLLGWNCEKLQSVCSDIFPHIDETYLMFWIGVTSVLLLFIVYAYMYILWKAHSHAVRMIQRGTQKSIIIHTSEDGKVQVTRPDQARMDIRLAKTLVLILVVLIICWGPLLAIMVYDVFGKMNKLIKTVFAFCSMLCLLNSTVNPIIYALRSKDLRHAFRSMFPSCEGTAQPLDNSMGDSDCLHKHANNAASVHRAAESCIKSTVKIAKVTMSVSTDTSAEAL
# [8] = species on record: Homo sapiens; assay: Selectivity for human CB1 receptor over human NK1 receptor
# [9] = Selectivity for human CB1 receptor over BZD receptor
# [10] = Selectivity for human CB1 receptor over DAT
# [11] = Selectivity for human CB1 receptor over P2Y receptor
# [12] = species on record: Homo sapiens; assay: Selectivity for human CB1 receptor over human AT2 receptor
# [13] = Selectivity for human CB1 receptor over neuropeptide Y receptor
# [14] = test system: Rattus norvegicus; assay: Reduction in progression of body weight in diet-induced obesity Sprague-Dawley rat model at 1 mg/kg, po for 16 days; assay type: functional, organism-based; design: dose 1 mg/kg
# In short: (§1)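 Obese Sprague-Dawley rats (HFD 10 weeks from 3 weeks old, selected as >2 SD above chow controls), n = 9 per group, gavage-adapted 3 days, then dosed daily by gavage at 5:00 p.m. for 16 days in water with 7.5% gelatine and 0.62% NaCl, 2 mL/kg; body weight and food intake recorded daily.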
# [15] = Selectivity for human CB1 receptor over PCP receptor
# [16] = Solubility in fasted state stimulated intestinal fluid at pH 6.5; assay type: physicochemical; details: fasted state simulated intestinal fluid
# [17] = Selectivity for human CB1 receptor over CRF1 receptor
# [18] = species on record: Homo sapiens; assay: (§2) Selectivity for human CB1 receptor over human CB2 receptor
# [19] = Selectivity for human CB1 receptor over 5HT receptor
# [20] = Selectivity for human CB1 receptor over L type calcium channel at diltiazem site
# [21] = Selectivity for human CB1 receptor over GABA receptor
# [22] = Selectivity for human CB1 receptor over opiate receptor
# [23] = Selectivity for human CB1 receptor over adrenergic alpha-2 receptor
# [24] = Selectivity for human CB1 receptor over Kv channel
# [25] = test system: Liver microsomes; assay: Clearance in rat liver microsomes; assay type: ADME, Microsome; details: microsomes
# In short: (§3)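 Test compound at 2 µM incubated with liver microsomes (0.5 mg protein/mL) in 50 mM potassium phosphate pH 7.4 at 37 °C. Reaction started with an NADPH-generating system (glucose-6-phosphate 3.2 mM, NADP 2.6 mM, MgCl2 6.5 mM). Six samples over 30 min, quenched in methanol with internal standard, then LC-MS/MS for substrate depletion. CLint taken from the first-order decay, normalized to protein.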
# [26] = Selectivity for human CB1 receptor over muscarinic receptor
# [27] = species on record: Homo sapiens; assay: Selectivity for human CB1 receptor over human NK2 receptor
# [28] = Selectivity for human CB1 receptor over L type calcium channel at DHP site
# [29] = Selectivity for human CB1 receptor over sigma receptor
# [30] = Solubility in fed state stimulated intestinal fluid at pH 6.6; assay type: physicochemical; details: fed state simulated intestinal fluid
# In short: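 Excess compound (about 1-2 mg) was placed in about […] of 50 mM fed-state simulated intestinal fluid at room temperature. Final pH was measured the next day, then samples were filtered and quantified by HPLC against a five-dilution calibration.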
# [31] = Selectivity for human CB1 receptor over central imidazoline I2 receptor
# [32] = Selectivity for human CB1 receptor over L type calcium channel at verapamil site
# [33] = Selectivity for human CB1 receptor over kainate receptor
# [34] = Selectivity for human CB1 receptor over histamine H3 receptor
# [35] = Selectivity for human CB1 receptor over histamine H2 receptor
# [36] = species on record: Homo sapiens; assay: Selectivity for human CB1 receptor over human dopamine D3 receptor
# [37] = test system: Rattus norvegicus; assay: Reduction in body fat in po dosed diet-induced obesity Sprague-Dawley rat model; assay type: functional, organism-based
# In short: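 Sprague-Dawley rats fed HFD from 3 weeks of age for 10 weeks; high responders (body weight exceeding chow controls by >2 SD) grouped n = 9. After 3 days gavage adaptation, daily oral dosing at 5:00 p.m. for 2 weeks in 7.5% gelatine/0.62% NaCl in water, 2 mL/kg. Fat and lean mass by MRI before and at end of treatment.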
# [38] = species on record: Homo sapiens; assay: Selectivity for human CB1 receptor over human estrogen receptor
# [39] = species on record: Homo sapiens; assay: Selectivity for human CB1 receptor over human CCK2 receptor
# [40] = Selectivity for human CB1 receptor over GABA transporter
# [41] = species on record: Homo sapiens; assay: Selectivity for human CB1 receptor over human progesterone receptor
# [42] = Selectivity for human CB1 receptor over histamine H1 receptor
# [43] = species on record: Homo sapiens; assay: Selectivity for human CB1 receptor over human bradykinin B1 receptor
# [44] = species on record: Homo sapiens; assay: Selectivity for human CB1 receptor over human ETA receptor
# [45] = species on record: Homo sapiens; assay: Selectivity for human CB1 receptor over human dopamine D4.4 receptor
# [46] = Selectivity for human CB1 receptor over peripheral imidazoline I1 receptor
# [47] = molecular target: T1, Cannabinoid receptor 1; assay: biochemical; assay type: cell-based, HEK293
# [48] = species on record: Homo sapiens; assay: Selectivity for human CB1 receptor over human MC4 receptor
# [49] = species on record: Homo sapiens; assay: Selectivity for human CB1 receptor over human NK3 receptor
# [50] = species on record: Homo sapiens; assay: Selectivity for human CB1 receptor over human CCK1 receptor
# [51] = species on record: Homo sapiens; assay: Selectivity for human CB1 receptor over human adenosine A2A receptor
# [52] = Permeability from apical to basolateral side of human Caco-2 cell membrane; assay type: ADME, cell-based; details: read-out: permeability
# [53] = species on record: Homo sapiens; assay: Selectivity for human CB1 receptor over human ETB receptor
# [54] = species on record: Homo sapiens; assay: Selectivity for human CB1 receptor over human adenosine A1 receptor
# [55] = species on record: Homo sapiens; assay: as §2; remark: listed apart in the source
# [56] = species on record: Homo sapiens; assay: Selectivity for human CB1 receptor over human vanilloid V2 receptor
# [57] = Selectivity for human CB1 receptor over K ATP channel
# [58] = Selectivity for human CB1 receptor over chloride channel
# [59] = test system: Rattus norvegicus; assay: Reduction in progression of body weight in diet-induced obesity Sprague-Dawley rat model at 3 mg/kg, po for 16 days; assay type: functional, organism-based; design: dose 3 mg/kg; in short: as §1
# [60] = test system: Liver microsomes; assay: Clearance in human liver microsomes; assay type: ADME, Microsome; details: microsomes; in short: as §3
# [61] = species on record: Homo sapiens; assay: Selectivity for human CB1 receptor over human vanilloid V1a receptor
# [62] = species on record: Homo sapiens; assay: Selectivity for human CB1 receptor over human dopamine D1 receptor
# [63] = species on record: Homo sapiens; assay: Selectivity for human CB1 receptor over human adenosine A3 receptor
# [64] = Selectivity for human CB1 receptor over androgen receptor
# [65] = species on record: Homo sapiens; assay: Selectivity for human CB1 receptor over human adrenergic beta2 receptor
compound,measurement,setting,value
O=C(c1cc2c(cc1F)O[C@](c1ccc(F)cc1)(c1ccc(Cl)cc1Cl)O2)N1CCOCC1,Selectivity ratio,[1],300
same,Selectivity ratio,[2],300
same,Selectivity ratio,[3],300
same,Selectivity ratio,[4],300
same,logD,[5],> 4
same,Selectivity ratio,[6],300
same,EC50,[7],8 nM
same,Selectivity ratio,[8],300
same,Selectivity ratio,[9],300
same,Selectivity ratio,[10],300
same,Selectivity ratio,[11],300
same,Selectivity ratio,[12],300
same,Selectivity ratio,[13],300
same,Activity,[14],Active
same,Selectivity ratio,[15],300
same,solubility,[16],129 µg/mL
same,Selectivity ratio,[17],300
same,Selectivity ratio,[18],1000
same,Selectivity ratio,[19],300
same,Selectivity ratio,[20],300
same,Selectivity ratio,[21],300
same,Selectivity ratio,[22],300
same,Selectivity ratio,[23],300
same,Selectivity ratio,[24],300
same,clearance,[25],27 µL/min/mg
same,Selectivity ratio,[26],300
same,Selectivity ratio,[27],300
same,Selectivity ratio,[28],300
same,Selectivity ratio,[29],300
same,solubility,[30],445 µg/mL
same,Selectivity ratio,[31],300
same,Selectivity ratio,[32],300
same,Selectivity ratio,[33],300
same,Selectivity ratio,[34],300
same,Selectivity ratio,[35],300
same,Selectivity ratio,[36],300
same,Activity,[37],Active
same,Selectivity ratio,[38],300
same,Selectivity ratio,[39],300
same,Selectivity ratio,[40],300
same,Selectivity ratio,[41],300
same,Selectivity ratio,[42],300
same,Selectivity ratio,[43],300
same,Selectivity ratio,[44],300
same,Selectivity ratio,[45],300
same,Selectivity ratio,[46],300
same,Ki,[47],3.3 nM
same,Selectivity ratio,[48],300
same,Selectivity ratio,[49],300
same,Selectivity ratio,[50],300
same,Selectivity ratio,[51],300
same,Papp A→B,[52],10.6 ×10⁻⁶ cm/s
same,Selectivity ratio,[53],300
same,Selectivity ratio,[54],300
same,Selectivity ratio,[55],> 1000
same,Selectivity ratio,[56],300
same,Selectivity ratio,[57],300
same,Selectivity ratio,[58],300
same,Activity,[59],Active
same,clearance,[60],11 µL/min/mg
same,Selectivity ratio,[61],300
same,Selectivity ratio,[62],300
same,Selectivity ratio,[63],300
same,Selectivity ratio,[64],300
same,Selectivity ratio,[65],300
